According to ChEMBL document CHEMBL1142970, “Inhibition of secreted phospholipase A2. 4-glycerol derivatives of 4,5-dihydro-3-(4-tetradecyloxybenzyl)-1,2,4-4H-oxadiazol-5-one with broad activities” (J Med Chem, 2007):

Experiments:
[1] = molecular target: T1, Phospholipase A2, membrane associated (Homo sapiens, UniProt P14555); test: Inhibition of human group IIA PLA2 in [3H]oleate-labeled Escherichia coli membrane by radiometric assay
T1 sequence (P14555 whole entry): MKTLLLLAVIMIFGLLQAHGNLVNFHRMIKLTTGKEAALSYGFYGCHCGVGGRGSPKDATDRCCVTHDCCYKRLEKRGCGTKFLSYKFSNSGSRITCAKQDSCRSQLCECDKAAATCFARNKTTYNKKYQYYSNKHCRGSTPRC
In short: (§1)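 Incubation 30-60 min, time adjusted for linear hydrolysis. Stopped with 0.1 M EDTA pH 8.0/1% BSA, centrifuged 10 000g, supernatant counted. Enzyme-free controls subtracted. IC50 obtained after 10 µM screen.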

[2] = Lipophilicity, log P of the compound; type: physicochemical; details: octanol/water
In short: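 log P calculated from Rekker's hydrophobic fragmental constants.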

[3] = molecular target: Phospholipase A2 (Homo sapiens, UniProt P04054); test: Inhibition of human group IB PLA2 in [3H]oleate-labeled Escherichia coli membrane by radiometric assay; in short: as §1
[4] = molecular target: T2, Phospholipase A2 group V (Homo sapiens, UniProt P39877); test: Inhibition of human group V PLA2 in [3H]oleate-labeled Escherichia coli membrane by radiometric assay; in short: as §1
T2 sequence (P39877 whole entry): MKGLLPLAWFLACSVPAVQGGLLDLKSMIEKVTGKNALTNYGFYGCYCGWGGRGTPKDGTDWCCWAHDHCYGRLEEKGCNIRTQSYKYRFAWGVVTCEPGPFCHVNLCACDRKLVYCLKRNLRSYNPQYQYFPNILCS

[5] = molecular target: T1, Phospholipase A2, membrane associated; test: Inhibition of human group IIA PLA2 by fluorimetric assay
In short: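 Fluorimetric (Radvanyi method): 1 ng synthetic hGIIA sPLA2 in 1 mL of 50 mM Tris-HCl pH 7.5, 100 mM NaCl, 1 mM EGTA, 0.1% fatty acid-free BSA, 2 µM β-pyC-10-PG. Inhibitor added in ethanol or DMSO after BSA. Reaction started with 10 mM CaCl2 (final), fluorescence rise followed 2 min.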

[6] = molecular target: Phospholipase A2, major isoenzyme (Sus scrofa, UniProt P00592); test: Inhibition of pig group IB PLA2 by fluorimetric assay
In short: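 Porcine pancreatic sPLA2, 60 ng per 1 mL, in 50 mM Tris-HCl pH 7.5, 100 mM NaCl, 1 mM EGTA, 0.1% fatty acid-free BSA, 2 µM pyrene substrate β-pyC-10-PG. Inhibitor in ethanol or DMSO added after BSA. Activity as µmol hydrolyzed/min/mg, giving 50%-inhibition concentration.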

[7] = molecular target: T3, Group 10 secretory phospholipase A2 (Homo sapiens, UniProt O15496); test: Inhibition of human group X PLA2 in [3H]oleate-labeled Escherichia coli membrane by radiometric assay; in short: as §1
T3 sequence (O15496 whole entry): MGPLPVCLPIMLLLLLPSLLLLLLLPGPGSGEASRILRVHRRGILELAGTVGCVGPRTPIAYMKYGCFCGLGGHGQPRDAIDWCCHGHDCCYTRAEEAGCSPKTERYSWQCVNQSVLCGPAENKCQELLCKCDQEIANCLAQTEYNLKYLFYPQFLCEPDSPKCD

Sequence of Phospholipase A2, major isoenzyme (P00592 whole entry): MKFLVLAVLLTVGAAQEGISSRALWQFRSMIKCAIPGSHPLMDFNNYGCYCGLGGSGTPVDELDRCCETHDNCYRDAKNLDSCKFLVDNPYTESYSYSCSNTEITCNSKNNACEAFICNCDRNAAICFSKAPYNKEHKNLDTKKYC
Sequence of Phospholipase A2 (P04054 whole entry): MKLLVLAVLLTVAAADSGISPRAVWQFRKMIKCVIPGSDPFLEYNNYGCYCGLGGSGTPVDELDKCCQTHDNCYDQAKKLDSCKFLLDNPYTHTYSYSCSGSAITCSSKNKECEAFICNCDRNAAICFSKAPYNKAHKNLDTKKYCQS

Compound | IC50 [1] | logP ([2]; read-out: LogP) | IC50 [3] | IC50 [4] | IC50 [5] | IC50 [6] | IC50 [7] | logP [2]
CCCCCCCCCCCCCCOCC(COc1ccc(-c2noc(=O)[nH]2)cc1)Oc1ccc(-c2noc(=O)[nH]2)cc1 (racemic) |  | 7.05 |  |  | 21 µM | 63.6 µM |  | 
CCCCCCCCCCCCCCOC(COCc1cccc(OC)c1)COc1ccc(-c2nc(=O)o[nH]2)cc1 (racemic) |  | 8.56 |  |  | 2.2 µM | 39 µM |  | 
CCCCCCCCCCCCCCOC(COc1ccc(Cc2nc(=O)o[nH]2)cc1)COc1ccc(Cc2nc(=O)o[nH]2)cc1 |  | 7.64 |  |  | 2.1 µM | 39.9 µM |  | 
CCCCCCCCCCCCCCCCCCOC(COCc1ccc(C#N)cc1)COc1ccc(Cc2noc(=O)[nH]2)cc1 (racemic) | 1.15 µM |  | 8.7 µM | 1 µM | 0.15 µM | 36.6 µM | 0.9 µM | 11
CCCCCCCCCCCCCCOC(COCCCCCCCCCC)COc1ccc(-c2nc(=O)o[nH]2)cc1 (stereo not drawn) | 1 µM |  | 10 µM | 0.55 µM | 0.28 µM | > 100 µM | 1 µM | 11.5
CCCCCCCCCCCCCCOC(COCC)COc1ccc(-c2noc(=O)[nH]2)cc1 (racemic) |  | 7.34 |  |  | 29.8 µM | > 40 µM |  | 
CCCCCCCCCOCC(COc1ccc(Cc2noc(=O)[nH]2)cc1)OCCCCCCCCC (racemic) |  |  |  |  | 2.7 µM | > 100 µM |  | 9.18
Cc1c(C(=O)C(N)=O)c2c(OCC(=O)O)cccc2n1Cc1ccccc1-c1ccccc1 | 0.18 µM |  | 3.3 µM | 0.27 µM |  |  | 4.57 µM | 
CCCCCCCCCCCCCCOC(COCCCCC)COc1ccc(-c2noc(=O)[nH]2)cc1 (racemic) |  | 8.72 |  |  | 8.3 µM | > 100 µM |  | 
CCCCCCCCCCCCCCOC(COc1ccc(-c2noc(=O)[nH]2)cc1)COC(c1ccccc1)c1ccccc1 (racemic) | 5 µM |  | 18 µM | 2 µM | 0.28 µM | 5.6 µM | 5.3 µM | 10.1
CCCCCCCCCCCCCCOC(COc1ccc(-c2nc(=O)o[nH]2)cc1)COc1ccc(-c2nc(=O)o[nH]2)cc1 |  | 7.05 |  |  | 47.7 µM | > 100 µM |  | 
CCCCCCCCCCCCCCOC(COCCCCc1ccccc1)COc1ccc(-c2noc(=O)[nH]2)cc1 (racemic) | 26 µM |  | 15 µM | 22 µM | 0.29 µM | 2.2 µM | 12 µM | 10
O=c1nc(-c2ccc(OCC(COCCCCc3ccccc3)OCCCCc3ccccc3)cc2)[nH]o1 (racemic) |  | 6.51 |  |  | 76.7 µM | > 100 µM |  | 

Continued by falling IC50 [5], values first:

IC50 [1] | logP ([2]; read-out: LogP) | IC50 [3] | IC50 [4] | IC50 [5] | IC50 [6] | IC50 [7] | logP [2] | Compound
 | 6.59 |  |  | 56 µM | > 100 µM |  |  | CCCCCCCCCCCCCCOC(CO)COc1ccc(-c2noc(=O)[nH]2)cc1 (racemic)
 | 6.3 |  |  | 50.9 µM | > 100 µM |  |  | CCCCCCCOCC(COc1ccc(-c2noc(=O)[nH]2)cc1)OCCCCCCC (racemic)
 | 2.97 |  |  | 30.5 µM | > 100 µM |  |  | CCCCCOC(COc1ccc(Cc2noc(=O)[nH]2)cc1)COc1ccc(Cc2noc(=O)[nH]2)cc1
> 100 µM | 8.48 | > 100 µM | > 100 µM | 14.8 µM | > 25 µM | 14 µM |  | CCCCCCCCCCCCCCOC(COCc1ccccc1)COc1ccc(-c2noc(=O)[nH]2)cc1 (racemic)
 | 7.12 |  |  | 11.6 µM | > 100 µM |  |  | CCCCCCCOCC(COc1ccc(Cc2noc(=O)[nH]2)cc1)OCCCCCCC (racemic)
 | 7.08 |  |  | 4 µM | > 100 µM |  |  | CCCCCCCCCCCCCCOc1ccc(Cc2noc(=O)[nH]2)cc1
 | 7.64 |  |  | 3.1 µM | 57.8 µM |  |  | CCCCCCCCCCCCCCOCC(COc1ccc(Cc2nc(=O)o[nH]2)cc1)Oc1ccc(Cc2nc(=O)o[nH]2)cc1 (racemic)
7.6 µM | 8.94 | 7.6 µM | 1.73 µM | 1.1 µM | 9.6 µM | 5 µM |  | CCCCCCCCCCCCCCOC(COCc1ccc(C#N)cc1)COc1ccc(Cc2nc(=O)o[nH]2)cc1 (racemic)
2 µM |  | 5.75 µM | 0.66 µM | 0.9 µM | > 50 µM | 1.25 µM | 11.8 | CCCCCCCCCCCCCCOC(COc1ccc(-c2noc(=O)[nH]2)cc1)COC(c1ccccc1)(c1ccccc1)c1ccccc1 (racemic)
 |  |  |  | 0.33 µM | > 50 µM |  | 11.8 | CCCCCCCCCCCCCCO[C@@H](COc1ccc(-c2nc(=O)o[nH]2)cc1)COC(c1ccccc1)(c1ccccc1)c1ccccc1
